Source: PubChem
A selection: hits, their analogues and other compounds. The true share with any hit is near 2.4%.
Ins promoter up = insulin promoter activators in MIN6 cells, imaging, high-content screening, mouse beta cells | MIN6 insulin promoter-GFP reporter; active compounds read high | z-score at 5 µM | hit rate 0.3% among 190,000;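 active = z-score above 3 at 5 µM with at least 500 cells counted in the well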
Calb FLC = C. albicans growth inhibition with fluconazole, primary screen, CaCi-2 strain, Alamar Blue fluorescence; hit rate 0.57% among 300,000; growth inhibition, % (test concentration not listed); C. albicans CaCi-2 + fluconazole, 48 h;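 active = growth inhibition above about 58% in most replicates, limit read from the data, passing the limit was not always enough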;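 note: all wells also contain fluconazole at 8 µg/ml as a sub-toxic cotreatment; 0% = median of DMSO wells and 100% = median of geldanamycin control wells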
SR-BI HDL uptake = inhibitors of SR-BI mediated HDL lipid uptake, primary screen, ldlA[mSR-BI] cells, fluorescence, single point; hit rate 0.96% among 320,000; inhibition, % at 12.5 µM; ldlA[mSR-BI] CHO cells, DiI-HDL uptake fluorescence, 3 h; Scavenger receptor class B member 1 (Mus musculus), Q61009;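 active = mean replicate inhibition of at least 70% and a set share of replicates each scoring 70 or more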;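 note: 0% = median of neutral control wells and 100% = median of positive control wells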
Target sequence (Q61009 whole entry, looked up): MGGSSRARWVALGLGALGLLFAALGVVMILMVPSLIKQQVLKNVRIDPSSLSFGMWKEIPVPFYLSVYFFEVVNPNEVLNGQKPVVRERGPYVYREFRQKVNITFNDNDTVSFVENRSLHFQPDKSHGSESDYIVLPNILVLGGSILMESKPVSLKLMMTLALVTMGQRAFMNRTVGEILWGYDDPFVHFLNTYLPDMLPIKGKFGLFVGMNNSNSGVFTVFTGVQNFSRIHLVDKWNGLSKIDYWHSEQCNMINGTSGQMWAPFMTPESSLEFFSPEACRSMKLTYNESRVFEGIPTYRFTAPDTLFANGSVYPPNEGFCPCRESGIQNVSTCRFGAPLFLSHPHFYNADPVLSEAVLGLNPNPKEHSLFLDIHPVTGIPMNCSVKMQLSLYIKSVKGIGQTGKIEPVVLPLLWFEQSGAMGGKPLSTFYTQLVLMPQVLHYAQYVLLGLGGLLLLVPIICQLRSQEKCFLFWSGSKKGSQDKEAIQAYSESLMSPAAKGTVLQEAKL
SR-BI DiI-HDL act = activators of SR-BI mediated DiI-HDL uptake, primary screen, ldlA[mSR-BI] CHO cells, DiI fluorescence | activation, % at 12.5 µM | 3 h; 100 = double the neutral-control signal | hit rate 0.096% among 320,000;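 active = mean replicate activation of at least 60% and every replicate at or above 60%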;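 note: 0% = median plate neutral-control signal and 100% = twice that signal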
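system = CHO ldlA[mSR-BI] cells, LDL receptor-null, SR-BI overexpressing | medium = Ham's F12 with 0.5% BSA, HEPES 25 mM, pH 7.4 | probe or stimulus = DiI-HDL 10 µg/mL | compound dosing = single-point compound dose | incubation = compound exposure 3 h, 37 °C | technique = DiI fluorescence, bottom read | read-out = cell-associated DiI fluorescence as measure of HDL uptake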
HTR2A ag = mouse Htr2a agonists via beta-arrestin recruitment, primary screen, cell-based, luminescence | 5-hydroxytryptamine receptor 2A (Mus musculus), P35363 | CHO-K1 mHTR2A beta-arrestin complementation; percent of 30 µM serotonin response | activation, % at 7.6 µM | hit rate 0.66% among 360,000 | AID 624169, 2012;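 active = activation above a run cutoff, the mean activation of all tested compounds plus 3 SD, cut at about 14% in these data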;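 note: 0% = plate median of compound wells and 100% = 30 µM serotonin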
beta cell repl = inducers of MIN6 beta-cell proliferation, primary screen, ATP luminescence, uHTS; MIN6 cells proliferation, ATPlite luminescence, 48 h; cells starved in 0.2% serum; 100% = growth in 10% serum; proliferation, % at 10 µM; hit rate 0.29% among 330,000;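 active = compounds whose signal lies at least 3.5 SD above the mean of all wells on their plate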;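 note: 0% = DMSO-treated cells in low-serum medium and 100% = 10% serum control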
The depositor's hits bear a star; ? = inconclusive; / = not tested or not shown.

SMILES	Ins promoter up	Calb FLC	SR-BI HDL uptake	SR-BI DiI-HDL act	HTR2A ag	beta cell repl
O=C(CC1SC(=Nc2ccccc2)N(CCO)C1=O)Nc1ccccc1 (configuration not stated)	0.83	-11.2	26.5	-26.5	2.9	-3.8
C(=NNc1ccc2ccccc2n1)c1ccccn1	/	/	/	/	-9.0	/
O=C(NCCc1ccc(Cl)cc1)c1ccc(Br)s1	/	0.4	-7.9	7.9	-5.5	1.6
O=C(O)c1ccc(N2C(=O)CC(SC(=Nc3ccccc3)Nc3ccccc3)C2=O)cc1 (configuration not stated)	0.45	-5.4	-24.6	24.6	-1.4	-2.1
CCCCC(Nc1ncnc2ccccc12)C(=O)O (configuration not stated)	-0.33	-9.2	3.2	-3.2	7.1	-1.8
CCCCC(=O)NC(c1ccccc1OC)c1ccc2cccnc2c1O (configuration not stated)	-0.92	95.6*	-9.7	9.7	-2.3	-5.6
COc1ccc(-n2ccnc2SCC(=O)c2c(N)n(C3CC3)c(=O)[nH]c2=O)cc1	/	/	/	/	2.6	/
Cc1noc(C)c1C(=O)N1CCC1(C)C(=O)NS(=O)(=O)c1ccc(F)cc1F (configuration not stated)	/	/	/	/	1.3	/
Cc1sc(NC(=O)CN2CCCC2)nc1-c1ccc2c(c1)CCN2C(=O)c1ccc(F)cc1	/	-6.9	/	/	2.1	-4.1
CNc1nc(-c2ccc3c(c2)CCN3C(=O)CC(C)(C)C)c(C)s1	2.47	-3.9	73.1*	-73.1	1.0	-3.0
CC(C)C(Sc1nc(-c2ccccc2)cc(-c2ccccc2)c1C#N)C(=O)O (configuration not stated)	0.21	87.0*	-2.7	2.7	0.5	-3.1
Fc1ccc(-c2cc3nc4c(c(N5CCOCC5)n3n2)CCCC4)cc1	-1.4	-3.2	76.2*	-76.2	0.2	-1.1
CCCCCC(=O)NNC(=S)NC(=O)c1cccc([N+](=O)[O-])c1	-0.06	85.4*	-21.6	21.6	-3.0	0.3
Cn1nc(-c2ccc(Cl)cc2)c2cc(C(=O)NCC3CCCO3)sc21 (configuration not stated)	0.38	9.3	87.4*	-87.4	-3.4	-0.8
Cc1ccc(OCC(=O)Nc2ccc(N3CCCC3)cc2)cc1C	-0.5	-24.0	?	-71.3	-1.1	-3.0
O=C(NCc1ccco1)c1ccc(S(=O)(=O)N2CCCc3ccccc32)cc1	1.32	5.2	76.1*	-76.1	-4.5	-3.5
CC(C)(C)NC(=O)c1ccc2nsnc2c1	0.72	-5.3	-20.4	20.4	-1.5	0.0*
O=C(Nc1ccncc1)c1ccc(Br)cc1	/	92.7*	4.1	-4.1	0.6	-2.7
CC(NC(=O)/C(C#N)=C1\N=C(NC(=O)c2cccs2)c2ccccc21)c1ccccc1 (configuration not stated)	3.96*	-2.1	-54.7	54.7	-5.2	0.0
CN1C(=O)C2C(c3ccc(N(C)C)cc3)=NN(Cc3ccccc3)C2C1=O (configuration not stated)	0.31	-28.1	40.5	-40.5	-0.7	-2.5
O=C(Nc1nc(-c2ccccn2)cs1)c1cc2ccccc2o1	1.22	98.6*	-0.8	0.8	-3.9	-7.2
O=C(N/N=C/c1c(O)n(Cc2ccccc2)c(=O)c2ccccc12)c1cccnc1	0.67	-3.4	-10.7	10.7	-3.2	-4.1
Cc1ccc2cccc(Oc3ncnc4sc(C)c(C)c34)c2n1	-0.3	0.9	77.4*	-77.4	2.5	4.6
COc1cc(/C=C2/SC(=S)N(Cc3ccccc3)C2=O)ccc1O	/	31.0	18.1	-18.1	-1.2	-4.0
CCOC(=S)N/C(=N\S(=O)(=O)c1ccc(C)cc1)c1ccccc1	0.28	8.4	-9.7	9.7	3.9	-2.0
